Assays:
[1] = biological target: T1, DNA topoisomerase 1 (Homo sapiens) (UniProt P11387); experiment: Inhibition of human recombinant DNA topoisomerse 1 using pBR322 as substrate assessed as inhibition of conversion of supercoiled pBR322 to relaxed form at 100 uM after 30 mins by ethidium bromide staining-based electrophoresis analysis
T1 sequence (whole entry): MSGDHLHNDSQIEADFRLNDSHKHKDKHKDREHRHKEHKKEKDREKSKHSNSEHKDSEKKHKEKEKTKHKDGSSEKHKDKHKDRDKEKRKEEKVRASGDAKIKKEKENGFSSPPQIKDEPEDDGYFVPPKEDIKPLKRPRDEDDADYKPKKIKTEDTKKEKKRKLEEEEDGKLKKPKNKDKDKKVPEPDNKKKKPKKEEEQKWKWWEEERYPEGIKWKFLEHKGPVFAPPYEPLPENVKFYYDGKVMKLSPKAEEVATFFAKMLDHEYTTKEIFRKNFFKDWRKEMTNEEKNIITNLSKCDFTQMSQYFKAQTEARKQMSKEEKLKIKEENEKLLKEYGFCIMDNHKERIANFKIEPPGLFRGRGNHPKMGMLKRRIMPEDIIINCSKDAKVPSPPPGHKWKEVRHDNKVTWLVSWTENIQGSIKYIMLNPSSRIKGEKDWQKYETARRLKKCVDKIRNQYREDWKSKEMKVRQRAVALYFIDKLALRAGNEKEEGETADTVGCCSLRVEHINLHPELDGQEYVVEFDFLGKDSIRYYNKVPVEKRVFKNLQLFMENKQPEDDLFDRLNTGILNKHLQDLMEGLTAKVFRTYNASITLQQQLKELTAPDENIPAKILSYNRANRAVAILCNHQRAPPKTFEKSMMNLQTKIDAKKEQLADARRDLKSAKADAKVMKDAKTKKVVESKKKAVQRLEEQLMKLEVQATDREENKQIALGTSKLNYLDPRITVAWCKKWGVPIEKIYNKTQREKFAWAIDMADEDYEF
Outline: (§1)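 Relaxation of supercoiled pBR322 (100 ng) by 1 unit recombinant human topo I. Run at 37 °C for 30 min in 10 mM Tris-HCl pH 7.9, 150 mM NaCl, 0.1% BSA, 1 mM spermidine, 5% glycerol. Compounds from 20 mM DMSO stocks. Stopped with sarcosyl, then 1% agarose gel at 15 V for 7 h in TAE. Ethidium bromide stain, UV imaging, bands quantitated.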

[2] = biological target: T1, DNA topoisomerase 1 (Homo sapiens); experiment: Inhibition of human recombinant DNA topoisomerse 1 using pBR322 as substrate assessed as inhibition of conversion of supercoiled pBR322 to relaxed form at 20 uM after 30 mins by ethidium bromide staining-based electrophoresis analysis; outline: as §1
[3] = biological target: DNA topoisomerase 2-alpha (Homo sapiens) (UniProt P11388); experiment: Inhibition of human recombinant DNA topoisomerse 2 alpha using pBR322 as substrate assessed as inhibition of conversion of supercoiled pBR322 to relaxed form at 100 uM after 30 mins by ethidium bromide staining-based electrophoresis analysis
Outline: (§2)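 Supercoiled pBR322 (200 ng) with 1 unit human topo IIα, 30 min at 30 °C. Buffer: 10 mM Tris-HCl pH 7.9, 50 mM NaCl, 5 mM MgCl2, 1 mM EDTA, 1 mM ATP, 15 μg/mL BSA. Stopped with EDTA. 1% agarose gel at 25 V for 4 h in TAE, ethidium bromide stain, supercoiled DNA quantitated under UV.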

[4] = biological target: DNA topoisomerase 2-alpha (Homo sapiens) (UniProt P11388); experiment: Inhibition of human recombinant DNA topoisomerse 2 alpha using pBR322 as substrate assessed as inhibition of conversion of supercoiled pBR322 to relaxed form at 20 uM after 30 mins by ethidium bromide staining-based electrophoresis analysis; outline: as §2
HCT-15 = experiment: Cytotoxicity against human HCT15 cells incubated from day 2 to day 4 by CCK8 assay; format: functional, cell-based
Outline: (§3)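 Cells seeded at 2~4 × 10^4 per well and grown overnight in medium with 10% FBS at 37 °C, 5% CO2. Day 2: FBS starvation 4 h, then medium with graded compound concentrations. Day 4: CCK-8 added for 4 h more, absorbance read at 450 nm. IC50 from four-parameter logistic fit. Mean ± S.D. of three experiments run in triplicate.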

T47D = experiment: Cytotoxicity against human T47D cells incubated from day 2 to day 4 by CCK8 assay; format: functional, cell-based; outline: as §3
DU-145 = experiment: Cytotoxicity against human DU145 cells incubated from day 2 to day 4 by CCK8 assay; format: functional, cell-based; outline: as §3
HeLa = experiment: Cytotoxicity against human HeLa cells incubated from day 2 to day 4 by CCK8 assay; format: functional, cell-based; outline: as §3

Sequence of DNA topoisomerase 2-alpha (Homo sapiens) (P11388 whole entry): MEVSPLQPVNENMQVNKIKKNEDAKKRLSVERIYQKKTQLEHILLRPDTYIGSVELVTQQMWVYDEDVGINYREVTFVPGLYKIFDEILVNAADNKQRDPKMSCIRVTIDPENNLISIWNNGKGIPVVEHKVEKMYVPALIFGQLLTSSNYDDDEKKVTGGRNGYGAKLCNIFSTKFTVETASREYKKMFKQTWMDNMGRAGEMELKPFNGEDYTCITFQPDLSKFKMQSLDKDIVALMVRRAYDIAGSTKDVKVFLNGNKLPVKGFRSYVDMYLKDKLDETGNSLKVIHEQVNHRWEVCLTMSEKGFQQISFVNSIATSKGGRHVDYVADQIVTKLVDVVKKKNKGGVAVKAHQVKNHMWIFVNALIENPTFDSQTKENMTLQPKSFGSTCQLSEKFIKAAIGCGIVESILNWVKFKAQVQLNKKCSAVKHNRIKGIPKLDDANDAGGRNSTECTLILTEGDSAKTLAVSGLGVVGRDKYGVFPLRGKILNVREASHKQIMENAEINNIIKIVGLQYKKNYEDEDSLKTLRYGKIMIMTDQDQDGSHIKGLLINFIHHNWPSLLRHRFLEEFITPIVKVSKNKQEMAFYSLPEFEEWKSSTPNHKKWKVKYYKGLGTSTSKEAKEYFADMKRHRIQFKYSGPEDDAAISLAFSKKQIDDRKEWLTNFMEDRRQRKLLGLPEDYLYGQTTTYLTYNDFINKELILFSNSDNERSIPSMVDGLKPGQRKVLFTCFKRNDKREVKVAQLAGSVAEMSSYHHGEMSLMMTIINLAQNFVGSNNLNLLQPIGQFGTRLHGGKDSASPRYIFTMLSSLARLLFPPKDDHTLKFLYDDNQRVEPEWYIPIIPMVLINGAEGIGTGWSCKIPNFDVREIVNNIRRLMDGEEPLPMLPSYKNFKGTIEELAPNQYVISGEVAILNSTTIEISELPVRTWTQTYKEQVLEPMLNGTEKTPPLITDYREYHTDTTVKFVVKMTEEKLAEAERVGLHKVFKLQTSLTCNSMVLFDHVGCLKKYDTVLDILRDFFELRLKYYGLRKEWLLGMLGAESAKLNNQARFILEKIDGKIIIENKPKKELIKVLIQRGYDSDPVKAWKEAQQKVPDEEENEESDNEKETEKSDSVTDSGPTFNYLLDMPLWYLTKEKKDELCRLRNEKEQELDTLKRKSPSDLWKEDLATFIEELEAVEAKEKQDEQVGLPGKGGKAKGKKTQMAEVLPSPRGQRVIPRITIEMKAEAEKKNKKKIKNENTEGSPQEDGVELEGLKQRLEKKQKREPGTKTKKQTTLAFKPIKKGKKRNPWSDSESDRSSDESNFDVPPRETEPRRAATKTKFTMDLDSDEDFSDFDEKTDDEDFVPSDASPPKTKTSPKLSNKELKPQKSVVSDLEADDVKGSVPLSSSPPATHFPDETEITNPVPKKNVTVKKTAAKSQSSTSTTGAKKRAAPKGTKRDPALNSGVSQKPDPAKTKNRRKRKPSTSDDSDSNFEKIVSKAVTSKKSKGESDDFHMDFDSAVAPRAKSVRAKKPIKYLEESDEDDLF

Q: Which results are given for Oc1cccc(-c2cc(-c3cccs3)c3c(n2)-c2ccccc2C3)c1?
A: inhibition [1]: 55.6%; inhibition [2]: 0%; inhibition [3]: 72.2%; inhibition [4]: 32%; IC50 (HCT-15): 2.32 µM; IC50 (T47D): 4.07 µM; IC50 (DU-145): 4.38 µM; IC50 (HeLa): 1.47 µM
